Compounds with a hit are over-represented: about 5.7% of the library has one in this group of screens.
CSC inhib: cancer stem cell viability inhibitors, primary screen, luminescence; inhibition, % at 7.5 µM; 1.1% of 300,000 active; AID 2717, 2010; cancer stem cell-like cells viability; in the data active = inhibition above about 75%; inconclusive = no clear call, values can overlap the other calls; tested in HMLE shEcad cells
Beta cell apopt: inhibitors of cytokine-induced beta cell apoptosis, primary screen, luminescence | INS-1E cytokine-induced death, ATP luminescence, 48 h; percent of positive-control rescue, neutral wells zero | protection from apoptosis, % (concentration not given with the values) | 0.8% of 300,000 active;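 active = Every replicate reaches about 75%, or at least half do and their mean reaches it too, limit read from the data; inconclusive = At least half of replicates reach the limit but their mean does not; inactive = Under half of replicates reach the limit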;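 also: 0% = cytokine-treated negative control wells and 100% = positive control rescue; higher means more ATP so stronger rescue from cytokine killing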
Mdm2 MdmX PPI: inhibitors of human Mdm2-MdmX association, primary screen, cell-based, luminescence, split luciferase, SaOS-2, uHTS. Protein Mdm4 (Homo sapiens) + E3 ubiquitin-protein ligase Mdm2 (Homo sapiens), …. SaOS-2 split-luciferase Mdm2/MdmX complementation. inhibition, % at 8 µM. 3% of 330,000 active. AID 485346, 2010;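 active = inhibition of at least 50% at 8 µM in the primary screen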
Calb FLC: C. albicans growth inhibition with fluconazole, primary screen, CaCi-2 strain, Alamar Blue fluorescence. C. albicans CaCi-2 (fluconazole-resistant clinical isolate) + fluconazole, 48 h. growth inhibition, % (test concentration not listed). 0.57% of 300,000 active;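 active = growth inhibition above about 58% in most replicates, limit read from the data, passing the limit was not always enough; inconclusive = exactly half the replicates above a set limit; inactive = most replicates below a set limit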;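 also: all wells also contain fluconazole at 8 µg/ml as a sub-toxic cotreatment; 0% = median of DMSO wells and 100% = median of geldanamycin control wells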
T cruzi inh: inhibitors of intracellular T. cruzi growth, primary screen, luminescence, NIH3T3 host cells. T. cruzi beta-gal in NIH3T3, 90 h. inhibition, % (test concentration not listed). 1.4% of 300,000 active;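 active = mean inhibition across valid replicates above about 55%, limit read from the data; inconclusive = mean below that limit but half or more replicates reach it; inactive = mean below it, under half of replicates reach it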;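 also: signal also drops with host cell toxicity which is not excluded here; 0% = plate median of DMSO wells and 100% = zero luminescence signal; higher percent means less beta-gal luminescence so fewer parasites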
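System – NIH/3T3 host cells with β-galactosidase reporter T. cruzi · Doses – single 50 nL compound addition per well in DMSO · Reagent – 5000 T. cruzi trypomastigotes/well · Medium – Low-serum DMEM with 2% FBS · Timing – ≥90 h infection period, 3 h prior cell attachment · Evaluation – parasite load inhibition, % · Technique – GalScreen luminescence, 60 min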
SKKanGAS inh: S. pyogenes SKKanGAS growth inhibitors in kanamycin, primary screen, streptokinase expression inhibitor project, SKKanGAS strain, BacTiter-Glo luminescence; 6 h; inhibition, % at 7.5 µM; 1.3% of 300,000 active;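 active = mean replicate score, as percent of positive control median, at least 50; inconclusive = mean below 50 but one replicate at or above 50; inactive = mean and every replicate below 50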;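 also: strain carries kanamycin resistance gene driven by streptokinase promoter and grows in 40 µg/ml kanamycin; loss of luminescence reflects streptokinase promoter inhibition or plain growth inhibition; 0% = median of DMSO wells and 100% = positive control at its reference dose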
Mdm2-MdmX conf: Mdm2-MdmX complex disruptors, retested hits, confirmation, luminescence, single concentration; shares compounds with Mdm2 MdmX PPI; Mdm2-MdmX binding, luminescent assay; 55% of 10,000 active; inhibition, % at 8 µM; in the data active = inhibition above about 40%
FLuc counter: full-length luciferase signal inhibition, confirmation, counter-screen for Mdm2/MdmX interaction inhibitor project, cell-based, single concentration, SaOS-2. inhibition, % at 8 µM. 77% of 6,200 active. SaOS-2 full-length luciferase counterscreen, luminescence. shares compounds with Mdm2 MdmX PPI;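 active = mean inhibition at 8 µM reaching about 37%, which flags the compound as non-specific, limit read from the data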;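 also: p53-null SaOS-2 cells with luciferase driven by a doxycycline-inducible promoter; compound on cells about two nights before reading with doxycycline added after day one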
Active calls of the source: *; ? = inconclusive; . = no result given.

SMILES	CSC inhib	Beta cell apopt	Mdm2 MdmX PPI	Calb FLC	T cruzi inh	SKKanGAS inh	Mdm2-MdmX conf	others
C[C@@H]1[C@H]2[C@@H]3CC[C@@H](C3)[C@H]2CN[C@H]1c1cn(Cc2ccccc2)c2ccccc12	.	.	54*	.	.	.	31
COc1ccccc1N1CCN(C(=O)c2cc(S(=O)(=O)N3CCOCC3)ccc2C)CC1	.	.	6	.	.	.	.
O=C1C(Cl)=C(Nc2ccc(O)cc2)C(=O)c2ccccc21	124*	6	100*	2	63*	20	100*	FLuc counter=51*
Cc1cc(C(=O)N/N=C/c2cc(Br)ccc2OC(=O)c2ccccc2Cl)n[nH]1	.	.	57*	?	52	17	46*	FLuc counter=53*
COc1ccc(-c2nc(NC(=O)c3cc(C(C)(C)C)nn3C)sc2C)cc1	81*	85*	61*	7	57*	38	32
CSc1ccccc1OCc1cc(C(=O)N2CCc3[nH]cnc3C2c2ccccn2)no1 (configuration not stated)	8	0	5	3	4	1	.
COc1ccccc1C(=O)NCCC(=O)Nc1cccc(S(=O)(=O)N2CCCC2)c1	-15	4	27	.	.	.	.
O=C(c1cccc(S(=O)(=O)N2CCc3ccccc32)c1)N1CCN(c2ccccn2)CC1	-14	8	85*	3	21	-16	84*	FLuc counter=39*
CC(C)c1ccc(/C=C2\SC(=O)N(CC(=O)NC3CCS(=O)(=O)C3)C2=O)cc1 (configuration not stated)	0	7	-10	-14	-7	8	.
CCOc1ccc2c(c1)C(C)=CC(C)(C)N2S(=O)(=O)c1ccc(C)cc1	.	.	63*	113*	47	-9	61*	FLuc counter=121*
CC(=O)c1cccc(Nc2ncnc3ccc(Br)cc23)c1	-2	8	67*	.	-2	7	47*	FLuc counter=38*
CCOC(=O)c1c(NC(C)=O)sc2c(OCCN(CC)CC)c(Br)ccc12	28	56	55*	21	58*	14	14
CC(=O)Nc1ccc(S(=O)(=O)N(C)c2ccc(OCC(=O)Nc3ccccc3C(C)=O)cc2)cc1	.	.	13	.	.	.	.
CC(Sc1nnc2c(n1)[nH]c1ccccc12)C(=O)NC1CCCCC1 (configuration not stated)	.	18	4	-6	20	5	.
COC(=O)c1ccc(C(=O)OC)c(NC(=O)CN(C)Cc2ccccc2)c1	-2	-6	11	-1	25	11	.
Clc1nc2c(-c3ccccc3)nnn2c2ccccc12	71	-5	100*	-6	64*	-2	55*	FLuc counter=51*
C/C(=N\NC(=O)C(C)Oc1ccc([N+](=O)[O-])cc1)c1ccccn1 (configuration not stated)	53	90*	54*	2	?	4	32
CC1CN(S(=O)(=O)c2cccc(C(=O)NCCC3=CCCCC3)c2)CC(C)O1 (configuration not stated)	.	7	-7	-13	-6	5	.
CCN(CC)C(=O)[C@H]1C[C@H](CC(=O)NCc2ccco2)C(=O)N2CCc3c([nH]c4ccc(Cl)cc34)[C@]12C	.	.	33	.	.	.	.
COC(=O)c1cc(=O)n(CCc2ccccc2F)c(=Nc2ccc(F)c(Cl)c2)s1	122*	76*	73*	-1	54	-3	13
Cc1ccc(C(=O)O/N=C(\N)c2ccccn2)c(C)c1	-3	-8	99*	-4	-5	1	98*	FLuc counter=51*
COc1ccc(-c2noc(N3CCC(C(=O)Nc4cc(OC)c(OC)c(OC)c4)CC3)n2)cc1	-19	-1	8	-17	-28	15	.
COCCn1c(C)cc(C(=O)CSc2n[nH]c(N)n2)c1C	-20	-3	9	-4	-14	0	.
COc1cc(/C=C/c2ccc3cccc(O)c3n2)cc(Br)c1OC	52	44	93*	1	72*	100*	11
COc1cc(/C=C/C(=O)/C=C(O)/C=C/c2ccc(O)c(OC)c2)ccc1O	4	3	66*	.	.	.	19
SMILES	CSC inhib	Beta cell apopt	Mdm2 MdmX PPI	Calb FLC	T cruzi inh	SKKanGAS inh	Mdm2-MdmX conf	others
O=C(O)c1ccc(NC(=O)c2ccccc2NC(=O)c2ccccc2Cl)cc1	-8	-3	-3	6	2	-1	.
CCN(CC)S(=O)(=O)c1cccc(-c2nnc(SCC(=O)c3cc(C)n(C4CC4)c3C)o2)c1	27	6	26	-19	32	12	.
CC(NC(=O)CCNC(=O)N1CCn2c1nc1ccccc12)c1ccccc1 (configuration not stated)	-7	-1	5	-2	2	-2	.
O=C(COC(=O)c1n[nH]c2ccccc12)NC(=O)NC1CCCC1	25	-4	-3	.	.	.	.
CN(C)S(=O)(=O)c1ccc(C(=O)Nc2nnc(-c3cccs3)o2)cc1	20	1	33	10	-24	-2	.
COc1ccccc1Nc1c2c(nc3ccccc13)CCC2	70	14	56*	38	7	-2	53*	FLuc counter=58*
c1ccc(Nc2nc(N3CCCC3)nc(N3CCOCC3)n2)cc1	-2	-3	20	-26	27	-2	.
O=C(Nc1cccnc1)Nc1cccc(F)c1	2	-4	24	12	4	1	.
COc1ccc(CN2CCC(N(CCc3ccccc3)Cc3ccccc3)CC2)c(OC)c1	?	20	86*	25	60*	5	31
CCOc1ccc(-n2c(SCC(=O)Nc3ccccc3CC)nc3n[nH]c(C)c3c2=N)cc1	2	30	43	6	-38	5	.
CC(C(=O)Nc1ccccc1)N(C)Cc1cccs1 (configuration not stated)	-18	1	8	-3	4	2	.
CCOC(=O)c1sc(=S)n(C)c1NC(=O)c1ccc(C(C)(C)C)cc1	37	7	61*	0	10	6	31

Compound activity from PubChem.
